Measured values from ChEMBL document CHEMBL1221233, “4''-O-(omega-Quinolylamino-alkylamino)propionyl derivatives of selected macrolides with the activity against the key erythromycin resistant respiratory pathogens” (2010).
Values after ≈ are worked out from the molar mass of the structure shown.

Tests used:
Format in all cases: functional
[1] = tested on: Haemophilus influenzae; test: Antibacterial activity against Haemophilus influenzae ATCC 49247 by broth microdilution method
Outline: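 MIC by broth microdilution following CLSI guidelines, expressed in units of lg/mL. Twofold dilutions prepared in 96-well plates. H. influenzae grown on Mueller-Hinton chocolate agar before testing.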

[2] = tested on: Streptococcus pyogenes; test: Antibacterial activity against constitutive MLS resistance sStreptococcus pyogenes 166 GR-Micro by broth microdilution method
Outline: (§1)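 MIC by CLSI broth microdilution. In the streptococcal medium, 5% horse serum replaced lysed blood. Compounds were tested as two-fold serial dilutions. Strains were first grown on Columbia agar with 5% sheep blood. The MIC was read as the lowest concentration inhibiting growth.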

[3] = tested on: Staphylococcus aureus; test: Antibacterial activity against efflux-mediated macrolide-resistance Staphylococcus aureus PK1 by broth microdilution method
Outline: (§2)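 Staphylococci were grown on Mueller-Hinton agar and then tested by CLSI-guideline broth microdilution against two-fold serial dilutions of compound. The result was recorded as the minimum inhibitory concentration.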

[4] = tested on: Streptococcus pneumoniae; test: Antibacterial activity against efflux-mediated macrolide-resistance Streptococcus pneumoniae Ci137 by broth microdilution method; outline: as §1
[5] = tested on: Streptococcus pyogenes; test: Antibacterial activity against efflux-mediated macrolide-resistance Streptococcus pyogenes 2 Finland by broth microdilution method; outline: as §1
[6] = tested on: Staphylococcus aureus; test: Antibacterial activity against inducible resistance to macrolide, licosamide and streptogramin Staphylococcus aureus 90256 by broth microdilution method; outline: as §2
[7] = tested on: Streptococcus pneumoniae; test: Antibacterial activity against inducible resistance to macrolide and constitutive resistance to lincosamide Streptococcus pneumoniae 134 GR M by broth microdilution method; outline: as §1
[8] = tested on: Streptococcus pneumoniae; test: Antibacterial activity against constitutive MLS resistance Streptococcus pneumoniae 58 by broth microdilution method; outline: as §1

SMILES | MIC [1] [µg/mL] | MIC [2] [µg/mL] | MIC [3] [µg/mL] | MIC [4] [µg/mL] | MIC [5] [µg/mL] | MIC [6] [µg/mL] | MIC [7] [µg/mL] | MIC [8] [µg/mL]
CC[C@H]1OC(=O)[C@H](C)[C@@H](O[C@H]2C[C@@](C)(OC)[C@@H](OC(=O)CCNCCCNc3cc4c(cc3F)c(=O)c(C(=O)O)cn4C3CC3)[C@H](C)O2)[C@H](C)[C@@H](O[C@@H]2O[C@H](C)C[C@H](N(C)C)[C@H]2O)[C@](C)(O)C[C@@H](C)C(=O)[C@H](C)[C@@H](O)[C@]1(C)O | 8 (≈ 7.22 µM) | 2 (≈ 1.81 µM) | 1 (≈ 0.903 µM) | ≤ 0.125 | ≤ 0.125 | 64 (≈ 57.8 µM) | 2 (≈ 1.81 µM) | 0.25 (≈ 0.226 µM)
CC[C@H]1OC(=O)[C@H](C)[C@@H](O[C@H]2C[C@@](C)(OC)[C@@H](OC(=O)CCNCCNc3ccc4c(=O)c(C(=O)O)cn(C5CC5)c4c3)[C@H](C)O2)[C@H](C)[C@@H](O[C@@H]2O[C@H](C)C[C@H](N(C)C)[C@H]2O)[C@](C)(O)C[C@@H](C)NC(=O)[C@H](C)[C@@H](O)[C@]1(C)O | 8 (≈ 7.34 µM) | 32 (≈ 29.3 µM) | 64 (≈ 58.7 µM) | ≤ 0.125 | ≤ 0.125 | 64 (≈ 58.7 µM) | 64 (≈ 58.7 µM) | 32 (≈ 29.3 µM)
CC[C@H]1OC(=O)[C@H](C)[C@@H](O[C@H]2C[C@@](C)(OC)[C@@H](OC(=O)CCN(C)CCNc3cc4c(=O)c(C(=O)OC)cn(C5CC5)c4cc3Cl)[C@H](C)O2)[C@H](C)[C@@H](O[C@@H]2O[C@H](C)C[C@H](N(C)C)[C@H]2O)[C@](C)(O)C[C@@H](C)CN(C)[C@H](C)[C@@H](O)[C@]1(C)O | 8 (≈ 6.94 µM) | 1 (≈ 0.867 µM) | 16 (≈ 13.9 µM) | ≤ 0.125 | ≤ 0.125 | > 64 | 0.5 (≈ 0.434 µM) | 0.5 (≈ 0.434 µM)
